From the M2OR odorant receptor database
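Also: active if original authors judged signal statistically different from baseline.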

These compounds were tested against T1, UniProt Q8VGL0. Details: stereoisomer not certain.
T1 sequence (whole entry): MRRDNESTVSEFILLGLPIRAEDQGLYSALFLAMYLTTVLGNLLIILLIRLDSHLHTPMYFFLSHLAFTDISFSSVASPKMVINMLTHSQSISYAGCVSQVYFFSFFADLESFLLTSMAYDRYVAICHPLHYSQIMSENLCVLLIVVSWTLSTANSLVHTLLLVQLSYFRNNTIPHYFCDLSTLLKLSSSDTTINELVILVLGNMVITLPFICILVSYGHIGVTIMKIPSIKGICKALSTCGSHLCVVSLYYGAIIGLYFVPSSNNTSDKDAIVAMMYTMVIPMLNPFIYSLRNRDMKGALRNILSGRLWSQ
Procedure, shortened: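 Each receptor–molecule pair is labelled responsive or non-responsive (inactive) according to whether the original authors judged the measured signal statistically different from baseline. The data were taken from the main text and supplementary material of published papers and checked for typos and inconsistencies. Assay methods differed by source, with transient luciferase assays in mammalian cell lines being common.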
With `CC(=O)OCc1ccc2c(c1)OCO2` the “odorant receptor agonist call” value was “inactive”. `Cc1occc1SSc1ccoc1C` was tested, and the “odorant receptor agonist call” value was “inactive”. For `C=C(CC)CCCC(C)(C)O`, the “odorant receptor agonist call” value was “inactive”. `Cc1ccc(C(C)C)c(O)c1` was tested, and the “odorant receptor agonist call” value was “inactive”. `CCCCCCCCCC=CC=O` was tested, and the “odorant receptor agonist call” value was “inactive”. In the case of `CCC=CCCCCC=O`, the “odorant receptor agonist call” value is reported as “inactive”. `CCSCC` was tested, and the “odorant receptor agonist call” value was “inactive”. For `CC(C)CS`, the “odorant receptor agonist call” value was “inactive”. In the case of `Cc1ccc(OC(=O)C(C)C)cc1`, the “odorant receptor agonist call” value is reported as “inactive”. For `CCN(CC)CC`, the “odorant receptor agonist call” value was “inactive”. In the case of `CCc1nccnc1CC`, the “odorant receptor agonist call” value is reported as “inactive”. With `C=CC(C)=CCC=C(C)CCC=C(C)C` the “odorant receptor agonist call” value was “inactive”. For `c1ccc2ncccc2c1`, the “odorant receptor agonist call” value was “inactive”. `CC(=O)OC1(C)CCC23CC1C(C)(C)C2CCC3C` (configuration not stated) was tested, and the “odorant receptor agonist call” value was “inactive”. For `CCCCCC(C)O` (configuration not stated), the “odorant receptor agonist call” value was “inactive”. `CCCCCCCCOC=O` was tested, and the “odorant receptor agonist call” value was “inactive”. For `CCCC(C)C(=O)OCC` (configuration not stated), the “odorant receptor agonist call” value was “inactive”. `CCCCCCCCCCCO` was tested, and the “odorant receptor agonist call” value was “inactive”. For `O=C(O)CCCCCBr`, the “odorant receptor agonist call” value was “inactive”. For `CSSSC`, the “odorant receptor agonist call” value was “inactive”. `Cc1ccccc1OC(=O)C(C)C` was tested, and the “odorant receptor agonist call” value was “inactive”. With `CCCCCCC(C)O` (configuration not stated) the “odorant receptor agonist call” value was “inactive”. In the case of `CC1(C)CC(=O)CC(=O)C1`, the “odorant receptor agonist call” value is reported as “inactive”. With `C1CCOCC1` the “odorant receptor agonist call” value was “inactive”. `C=CC(=C)CCC=C(C)C` was tested, and the “odorant receptor agonist call” value was “inactive”. For `CC(C)CCN`, the “odorant receptor agonist call” value was “inactive”. `C=C1C2CCC(C2)C1(C)C` (configuration not stated) was tested, and the “odorant receptor agonist call” value was “inactive”. For `CC(C)=CCCC(C)=CCOC(=O)C(C)C`, the “odorant receptor agonist call” value was “inactive”. With `CCCCCCCOC(=O)C(C)C` the “odorant receptor agonist call” value was “inactive”. For `Cc1ccc(C(C)C)cc1`, the “odorant receptor agonist call” value was “inactive”. For `CC(C)=C1CCC(C)CC1=O` (configuration not stated), the “odorant receptor agonist call” value was “inactive”. With `CCCCCCC(=O)OCCCC` the “odorant receptor agonist call” value was “inactive”. With `CCc1ccccc1O` the “odorant receptor agonist call” value was “active”. In the case of `OCC=Cc1ccccc1`, the “odorant receptor agonist call” value is reported as “inactive”. With `COc1nccnc1C` the “odorant receptor agonist call” value was “inactive”. For `C=C(C)C1CCC2(C)OC2C1` (configuration not stated), the “odorant receptor agonist call” value was “inactive”. `O=C(O)CCCCCCCCC(=O)O` was tested, and the “odorant receptor agonist call” value was “inactive”.
